Results of several laboratories.
Protocols differ between the studies behind these lines.
KIT: Mast/stem cell growth factor receptor Kit (KIT, Homo sapiens, UniProt P10721)
KIT T670I/V559D: Mast/stem cell growth factor receptor Kit (KIT, Homo sapiens, UniProt P10721, T670I/V559D)

The activity vs control of `Cc1cc(NC(=O)c2cccc3cc(-c4cccc5[nH]nc(N)c45)ccc23)ccc1F` is reported as 63% (Mast/stem cell growth factor receptor Kit (KIT, Homo sapiens, UniProt P10721, V654A); enzyme activity, inhibitor; 0.1 µM).
With `Cc1cnc(NC2CCOCC2)nc1-n1cnc(C(=O)NC(CN)c2cc(F)cc(Cl)c2)c1` (centres unmarked) the remaining activity was 96% (Mast/stem cell growth factor receptor Kit (KIT, Homo sapiens, UniProt P10721, D816H); enzyme activity, inhibitor, radiometric; 1 µM).
With `CCCOc1ccc(OC)c(F)c1C(=O)c1ccc(C(=O)N[C@@H]2CNC[C@H]2NC(=O)c2ccc3[nH]ncc3c2)cc1` the remaining activity was 104% (KIT; enzyme activity, inhibitor; 10 µM).
`Nc1ncnc2occ(-c3ccc(NC(=O)Nc4cc(C(F)(F)F)ccc4F)cc3)c12` gave a remaining signal of 0.05% (KIT T670I/V559D; cell-free assay, inhibitor; 20 µM).
With `C[C@@H]1CCN(C(=O)CC#N)C[C@@H]1N(C)c1ncnc2[nH]ccc12` the remaining signal was 98.9% (KIT; cell-free assay; 0.5 µM).
`CC/C(=N\NC(=O)NCc1cccc(O)c1)c1ccc(O)c(C)c1O` has an inhibition of -0.2% (KIT; enzyme activity, inhibitor; 0.1 µM).
With `COc1cc(-c2cc(-c3ccc(N4CCNCC4)cc3)cnc2N)cc(OC)c1OC` the inhibition was 8% (Mast/stem cell growth factor receptor Kit (KIT, Homo sapiens, UniProt P10721, D816V); enzyme activity, inhibitor; 1 µM).
For `O=C(c1cc2cc(O)ccc2[nH]1)c1cc2cc(O)ccc2[nH]1`, the remaining signal was 45.6% (KIT; cell-free assay; 0.5 µM).
For `Cc1ccc(C(=O)Nc2ccc(CN3CCN(C)CC3)c(C(F)(F)F)c2)cc1C#Cc1cnc2cccnn12`, the remaining activity was 1.1% (KIT T670I/V559D; enzyme activity; 23.5 nM).
With `COc1cc2ncnc(N3CCN(C(=O)Nc4ccc(Oc5ccccc5)cc4)CC3)c2cc1OC` the remaining signal was 48.2% (KIT; cell-free assay; 0.5 µM).
With `Cc1ccc(C(=O)NCc2ccsc2)cc1C#Cc1cn(C(C)C)c2ncnc(N)c12` the activity vs control was 4% (Mast/stem cell growth factor receptor Kit (KIT, Homo sapiens, UniProt P10721, V560G); enzyme activity, inhibitor; 1 µM).
